For the test, the system named is HEp-2 cells, RSV plaque reduction, virus titer. The test can be described thus: inhibitors of RSV replication, plaque titer, late-stage follow-up, orthogonal assay for RSV inhibitor project, cell-based, set 5 (AID 588791). The conditions noted are these: stronger effect = lower value. The essentials: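 System: HEp-2 cells infected with respiratory syncytial virus, Long strain. Also added: RSV Long strain at MOI 0.1, 2 h adsorption. Times: compound exposure 48 h at 37 °C after infection. Signal: plaque assay on HEp-2, neutral red staining. Buffer or medium: 1% Avicel overlay for 6-day plaque titration.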

Active and inactive are the calls of the source.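 The calls were made as follows: active = virus titer falling by more than one log, over tenfold fewer virus than untreated infected wells; inactive = the rest.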

Take `CC(C)(C)c1ccc(Cn2c(=O)n(Cc3ccc(C(=O)NCC4COC4)cc3)c(=O)c3ccccc32)cc1`: the log virus titer change is, setting by setting: (at 10 µM) -3.4; (titer change, at 2.5 µM) 0.138; (titer change, at 5 µM) -1.13.
On the same counts, the results for `CC(C)c1ccc(Cn2c(=O)n(Cc3ccc(C(=O)NCC4COC4)cc3)c(=O)c3ccccc32)cc1` are -5.75, -3.06 and -5.75.
Taken in the same sequence, the figures for `CC(C)c1ccc(Cn2c(=O)n(Cc3ccc(C(=O)NCC4COC4)cc3)c(=O)c3ncccc32)cc1` were 0.144 (inactive), 0.21 and 0.267.
Taken in the same sequence, the figures for `CC(C)c1ccc(Cn2c(=O)n(Cc3ccc(C(=O)NCC4COC4)cc3)c(=O)c3cccnc32)cc1` were -2.72, 0.155 and -0.572.
